A short description of experiment [1]: Antitumor activity against mouse EAC assessed as non viable cells at 100 ug/ml after 2 hrs by trypan blue exclusion assay. In kind it is functional, Ehrlich. In outline:
(§1)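 EAC cells aspirated from ascitic fluid of preinoculated mice (line maintained by weekly i.p. transplantation), suspended in saline at 2.5×10⁶/ml. Compounds dissolved in DMSO:saline 0.7:0.3 at 1, 0.75, 0.5, 0.25 mg/ml stocks; 0.1 ml added to 0.8 ml saline plus 0.1 ml cells. Incubation 37 °C, 2 h; non-viable cells counted by trypan blue exclusion. IC50 taken from survival-versus-concentration curve.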

The nature of experiment [2]: Antitumor activity against mouse EAC assessed as non viable cells at 75 ug/ml after 2 hrs by trypan blue exclusion assay. In kind it is functional, Ehrlich. The gist of the method: as §1
Experiment [3] is described as follows: Antitumor activity against mouse EAC assessed as non viable cells at 50 ug/ml after 2 hrs by trypan blue exclusion assay. In kind it is functional, Ehrlich. In outline:
as §1

Experiment [4] is described as follows: Antitumor activity against mouse EAC assessed as non viable cells at 25 ug/ml after 2 hrs by trypan blue exclusion assay. In kind it is functional, Ehrlich. The gist of the method: as §1
Experiment [5] is described as follows: Antitumor activity against mouse EAC after 2 hrs by trypan blue exclusion assay. In kind it is functional, cell-based. Conditions: Ehrlich. In outline:
as §1

Experiment [6] has as its system Mus musculus. The experiment is described as follows: Radioprotective activity in 6Gy gamma irradiated Swiss albino mouse assessed as reduction in gamma irradiation-inhibited blood glutathione content at 150 mg/kg, ip administered as 3 doses in alternative days up to 7 days pretreated 30 mins before gamma-irradiation relative to control. In kind it is functional. More on the design: scale not given: the % may be the effect or the level left. Conditions: route intraperitoneal.

Experiment [7] relates to Mus musculus. Briefly: Radioprotective activity in 6 Gy gamma irradiated Swiss albino mouse assessed as change blood superoxide dismutase activity at 150 mg/kg, ip administered as 3 doses in alternative days up to 7 days relative to control. Type of experiment: functional. To be noted: route intraperitoneal.
In experiment [8] the test system is Mus musculus. The experiment is described as follows: Radioprotective activity in 6 Gy gamma irradiated Swiss albino mouse assessed as change in gamma irradiation-induced blood superoxide dismutase activity at 150 mg/kg, ip administered as 3 doses in alternative days up to 7 days pretreated 30 mins before gamma-irradiation relative to control. In kind it is functional. Conditions: route intraperitoneal.

In experiment [9] the test system is Mus musculus. Briefly: Radioprotective activity in 6Gy gamma irradiated Swiss albino mouse assessed as reduction in lipid peroxidation at 150 mg/kg, ip administered as 3 doses in alternative days up to 7 days relative to control. Conditions: route intraperitoneal. Also on record: scale not given: the % may be the effect or the level left. In kind it is functional.

Experiment [10] has as its system Mus musculus. The experiment is described as follows: Radioprotective activity in 6Gy gamma irradiated Swiss albino mouse assessed as reduction in gamma irradiation-induced lipid peroxidation at 150 mg/kg, ip administered as 3 doses in alternative days up to 7 days pretreated 30 mins before gamma-irradiation relative to control. Conditions: route intraperitoneal. Type of experiment: functional. Also on record: scale not given: the % may be the effect or the level left.

In experiment [11] the test system is Mus musculus. The experiment is described as follows: Radioprotective activity in 6Gy gamma irradiated Swiss albino mouse assessed as survival at 150 mg/kg, ip administered as 3 doses in alternative days up to 7 days relative to control. In kind it is functional. To be noted: route intraperitoneal. The gist of the method:
(§2)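 Female Swiss albino mice (25–30 g), 10 per group. Test agent was suspended in carboxymethylcellulose and given ip every other day, 3 injections over 7 days, each 30 min before whole-body gamma irradiation (Cs-137, 6 Gy, 0.86 Gy/min). Groups were untreated, CMC, radiation-only and drug-only. Survival is the percentage of animals alive 7 days after the radiation dose.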

Experiment [12] deals with Mus musculus. Briefly: Radioprotective activity in 6Gy gamma irradiated Swiss albino mouse assessed as […] at 150 mg/kg, ip administered as 3 doses in alternative days up to 7 days pretreated 30 mins before gamma-irradiation relative to control. Conditions: route intraperitoneal. Type of experiment: functional. In outline:
as §2

Experiment [13] has as its system Mus musculus. Briefly: Radioprotective activity in 6Gy gamma irradiated Swiss albino mouse assessed as increase in blood glutathione content at 150 mg/kg, ip administered as 3 doses in alternative days up to 7 days relative to control. To be noted: route intraperitoneal.

Each structure is given as a SMILES string. In brackets after ≈: the same amount, converted by molar mass.

The term IC50 denotes the concentration needed to halve the response being measured. Turning to `O=c1oc2nc3c(cnn3-c3ccccc3)c(=O)n2c2ccccc12`, the Activity is recorded as 30% in [1], 30% in experiment [2], 10% in experiment [3] and 10% in experiment [4]. This molecule returned an IC50 in experiment [5] of more than 100 mg/L.
In the case of `O=c1c2cnn(-c3ccccc3)c2nc2[nH]c3ccccc3n12`, the Activity in experiment [1] was found to be 0%; in experiment [2] it was 0%; in [3], 0%; in experiment [4], 10%. The same molecule registered a half-maximal inhibitory concentration (IC50) in [5] of more than 100 mg/L.
In the case of `S=c1nc2c3cnn(-c4ccccc4)c3ncn2[nH]1`, the Activity in [1] is reported as 30%; in experiment [2], 10%; in experiment [3], 10%; in experiment [4] it was 10%. This molecule gave an IC50 in experiment [5] of more than 100 mg/L.
On to `CSC(=NS(=O)(=O)c1ccc(Nc2nn3c(=O)c4cnn(-c5ccccc5)c4nc3o2)cc1)SC`, for which the Activity in experiment [1] is recorded as 20%; in experiment [2] it was 10%; in [3] it was 10%; in [4] it was 10%. The molecule further yielded a concentration for half-maximal inhibition (IC50) in [5] of more than 100 mg/L.
In the case of `O=C1/C(=C/c2ccccc2)N=C(c2ccccc2)N1n1cnc2c(cnn2-c2ccccc2)c1=O`, the Activity in [1] worked out at 0%; in [2] it was 0%; in experiment [3], 0%; in [4], 10%. Also, the IC50 in [5] is more than 100 mg/L.
Take `Nn1c(=O)[nH]c2c(cnn2-c2ccccc2)c1=O`: the Activity amounted to 50% in experiment [1], 30% in [2], 20% in experiment [3] and 10% in experiment [4]. Besides, the IC50 in experiment [5] was 100 mg/L (≈ 411 µM).
As to `Nn1cnc2c(cnn2-c2ccccc2)c1=S`, the Activity in [1] is on record as 10%; in experiment [2] it was 10%; in experiment [3] it was 10%; in [4], 10%; in experiment [6], 9.63%; in [7], -2.04%. Moreover, the Activity is listed as -9.3% in experiment [8]; 5.33% in [9]; -6.19% in experiment [10]; 100% in experiment [11]; 100% in experiment [12]; 4.95% in experiment [13]. The molecule also showed an IC50 in experiment [5] of more than 100 mg/L.
On to `O=c1c2cnn(-c3ccccc3)c2nc2ocnn12`, for which the Activity in [1] came out at 0%; in [2] it was 0%; in [3], 0%; in [4], 10%. The molecule also displayed an IC50 in [5] of more than 100 mg/L.
Turning to `COc1cccc2c1C(=O)c1c(O)c3c(c(O)c1C2=O)C[C@@](O)(C(=O)CO)C[C@@H]3O[C@H]1C[C@H](N)[C@H](O)[C@H](C)O1` [DOXORUBICIN], the Activity in experiment [1] worked out at 100%; in experiment [2] it was 75%; in [3] it was 55%; in [4] it was 20%. Besides, in [5], the midpoint of inhibition, the IC50, lay at 52 mg/L (≈ 95.7 µM).
As for `O=c1c2cnn(-c3ccccc3)c2ncn1Cc1ccccc1`, the Activity in [1] came out at 80%; in experiment [2] it was 20%; in experiment [3], 10%; in experiment [4], 10%. This molecule also registered an IC50 in experiment [5] of 90 mg/L (≈ 298 µM).

Values taken from ChEMBL document CHEMBL1156126, “Synthesis of some new pyrazolo[3,4-d]pyrimidine derivatives of expected anticancer and radioprotective activity” (Eur J Med Chem, 2010).
